Measurements taken from PMC2941776 (ACS chemical biology, 2008).
Several values for one entry are separate records, joined by “and”; a condition that tells them apart may be missing. Identical values can stand only once. Like-named read-outs stand apart in the source and are kept apart here.

Key:
[1] = molecular target: HIV-1 RT RNase H activity (wild type p66/p51) (Human immunodeficiency virus type 1, UniProt P03366); assay: FRET-based RNase H assay, wild-type HIV-1 RT; format: biochemical
HIV-1 RT Tyr501Trp = HIV-1 RT Tyr501Trp (Human immunodeficiency virus type 1 group M subtype B, UniProt P03366, Y1100W); assay: FRET-based RNase H assay, Tyr501Trp RT; format: biochemical
HIV-1 RT Tyr501Az-Phe = HIV-1 RT Tyr501Az-Phe (Human immunodeficiency virus type 1, UniProt P03366, Y1100X); assay: FRET-based RNase H assay, Tyr501Az-Phe RT; format: biochemical
p66^501BpF/p51 RT = p66^501BpF/p51 RT (Human immunodeficiency virus type 1, UniProt P03366, Y1100X); assay: FRET-based RNase H assay, Tyr501Bp-Phe RT; format: biochemical, HIV-1; conditions: for IC50: IC50, RNase H activity, Tyr501Bp-Phe RT
[2] = molecular target: HIV-1 RT DNA polymerase activity (Human immunodeficiency virus type 1, UniProt P03366); assay: DNA polymerase activity in the absence of pyrophosphorolysis; format: biochemical; conditions: 50 μM, data not shown
[3] = tested on: wild-type RT / RNA-DNA hybrid complex; assay: Electrophoretic mobility shift analysis, wild-type RT on RNA/DNA hybrid; format: binding, HIV-1; conditions: 50 μM; gel-mobility shift
Method in brief: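 Mobility-shift assay: RT 250 nM with RNA/DNA hybrid 50 nM (14 nt RNA–8 nt DNA chimera annealed to 22 nt DNA, mimicking tRNA primer removal) in 50 mM Tris/HCl pH 7.8, 50 mM NaCl. Test compound 0.6–50 μM. Complexes resolved by nondenaturing electrophoresis and detected by autoradiography.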

HIV-1 RNase H activity = assay: Yonetani–Theorell analysis of RNase H inhibition; format: biochemical; conditions: NSC727447 0.25–16 μM, β-thujaplicinol 0.1–0.4 μM; substrate 250 nM, enzyme 4 nM
Method in brief: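 FRET RNase H assay: 18-nt 3'-fluorescein RNA annealed to 5'-dabcyl DNA (250 nM), enzyme 4 nM. Test compound at 0, 0.25, 0.5, 1, 2, 4, 8, 16 μM, each at β-thujaplicinol 0, 0.1, 0.2, 0.4 μM. Substrate added to start; fluorescence followed for 60 min. Inverse rate (ΔRFU/min) fitted to the Yonetani–Theorell equation to obtain interaction term γ.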

Thr473Cys RT = Thr473Cys RT (Human immunodeficiency virus type 1 group M subtype B, UniProt P03366, T1072C); assay: RNase H inhibition, Thr473Cys RT; format: biochemical, HIV-1; conditions: Thr473 replaced with cysteine
[4] = tested on: HIV-1 RT variant with Cys38 and Cys280 removed from p66 and p51; assay: RNase H inhibition, RT variant lacking Cys38 and Cys280; format: biochemical; conditions: Cys38 and Cys280 removed from both subunits

**Q.** How did the IC50 [1] turn out when `NC(=O)c1c(N)sc2c1CCCCC2` [NSC727447, 2-amino-5,6,7,8-tetrahydro-4H-cyclohepta[b]thiophene-3-carboxamide] was run?
**A.** 6.6 µM

**Q.** What about the IC50 (HIV-1 RT Tyr501Trp) of the same molecule?
**A.** 70.6 µM

**Q.** And the “fold decrease in inhibitor potency vs wild type” value (HIV-1 RT Tyr501Trp; Tyr501Trp RT vs wild type)?
**A.** ~ 11 fold

**Q.** And the IC50 (HIV-1 RT Tyr501Az-Phe)?
**A.** 89.6 µM

**Q.** What about the “fold decrease in inhibitor potency vs wild type” value (HIV-1 RT Tyr501Az-Phe; Tyr501Az-Phe RT vs wild type) of the same molecule?
**A.** 14 fold

**Q.** And the IC50 (p66^501BpF/p51 RT)?
**A.** 197 µM and 196 µM

**Q.** And the “fold resistance vs wild type” value (p66^501BpF/p51 RT; p66^501BpF/p51 RT vs wild type)?
**A.** ~30 fold

**Q.** And the “inhibition of DNA polymerase activity” value [2]?
**A.** insensitive to inhibition

**Q.** And the “effect on affinity of RT for RNA/DNA substrate” value [3]?
**A.** unaffected

**Q.** What about the “mode of interaction with β-thujaplicinol (NSC18806), Yonetani–Theorell” value (HIV-1 RNase H activity) of the same molecule?
**A.** mutually exclusive inhibitors

**Q.** What about the “sensitivity of mutant enzyme to inhibitor vs wild type” value (Thr473Cys RT) of the same molecule?
**A.** increased sensitivity

**Q.** And the “sensitivity of mutant enzyme to inhibitor” value [4]?
**A.** retained sensitivity

**Q.** For `Cc1sc(NC(=O)c2ccco2)c(C(N)=O)c1C` [NSC727448, N-[3-(aminocarbonyl)-4,5-dimethyl-2-thienyl]-2-furancarboxamide], which IC50 [1] is on record?
**A.** ~5.5 µM

**Q.** What about the IC50 (p66^501BpF/p51 RT) of the same molecule?
**A.** ~220 µM

**Q.** With manicol [reference compound] as the molecule, how does the IC50 ([1]; read-out: IC50, RNase H activity, wild-type RT, FRET substrate) read?
**A.** 0.6 ± 0.09 µM

**Q.** How did the IC50 [1] turn out when `CC(C)c1ccc(O)c(=O)c(O)c1` [β-thujaplicinol, reference compound] was run?
**A.** 0.25 ± 0.023 µM
